High-throughput results from PubChem.
Shown are actives, neighbours in structure and some others; about 3.8% of the full set was active somewhere.
Measles CPE: protection of cells from measles virus. Measles virus-infected cells, CPE protection, absorbance. protection (pct of control), % at 4 µM. 1.5% of 140,000 active. AID 841; in the data active means protection mostly above about 24%, no sharp cut-off; inactive means mostly below about 26%
RAM network inh: yeast RAM network inhibition. S. cerevisiae dse1pr::URA3 reporter, 5-FOA growth OD615, 2 d; analog-sensitive cbk1-as2 kinase mutant strain. inhibition, % at 50 µM. 1.8% of 190,000 active. AID 868;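 active means inhibition above a set limit, 3 SD over mean compound inhibition, cut at about 8.4% in these data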;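 further: 0% = DMSO-only wells with no growth and 100% = 10 µM 1-NA-PP1 full growth; inhibition rescues growth on 5-FOA so higher OD means more RAM inhibition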
SDO1 yeast rescue: compounds rescuing growth of sdo1-depleted yeast, bone marrow failure model | S. cerevisiae sdo1-depleted JHY4D growth rescue, OD600 30 h; stronger effect = higher value; pdr5 snq2 efflux-pump mutant strain | z-score at 10 µM | 0.21% of 140,000 active | AID 817;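 active means z-score above 3 at both the 24 hr and the 30 hr optical density reads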;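 further: z-score against mean and SD of all compound wells on the same plate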
Yeast lifespan up: extends the lifespan of yeast; S. cerevisiae growth with nicotinamide, OD615; deaD strain in restrictive glucose medium; inhibition of the nicotinamide effect, % at 10 µM; 0.68% of 130,000 active; AID 775;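 active means inhibition above a set limit, placed 3 SD over the median of all compounds, cut at about 26% in these data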;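 further: 0% = nicotinamide-treated wells and 100% = cells grown without nicotinamide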
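assay system = DeaD-strain S. cerevisiae | buffer or medium = restrictive glucose medium | reagent = 1.5 mM nicotinamide | compound = 10 µM single point, 0.25% DMSO | incubation = 48 h compound exposure at 30 °C, humidified | signal = OD615 measurement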
BB579 growth dn: yeast BB579 growth reduction in restrictive medium; inhibition, % at 10 µM; 0.51% of 140,000 active; AID 804; S. cerevisiae BB579 growth, OD615, 48 h;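 active means inhibition above a set limit, 3 SD over the mean compound inhibition, cut at about 44% in these data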
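System: DeaD yeast strain BB579; buffer or medium: CSMM-D dextrose restrictive medium; technique: OD at 615 nm; schedule: 4 h cell preincubation, 48 h compound exposure, 30 °C humidified; doses: single 10 µM dose; controls: amphotericin B 10 µg/mL, positive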
Starred values were filed as active, the others as inactive; . = no result given; [ ] = dose if it differs, or a comment.

SMILES	Measles CPE	RAM network inh	SDO1 yeast rescue	Yeast lifespan up	BB579 growth dn
CCOC(=O)/C(=C\c1ccc(Cl)cc1)c1nc2sc(C)c(C)c2c(=O)[nH]1	25	3	-1.7	32*	-14
Cc1cc(C(=O)COc2ncnc3sccc23)c(C)n1C	11	2	-0.3	35*	-63
CC1=NOC(=O)/C1=C/c1ccc(N(C)C)cc1	14	1	0.86	1	-24
CC(C)c1ccc(NC(=O)c2sccc2-n2cccc2)cc1	.	8.6*	.	.	.
CCN(CC)S(=O)(=O)c1ccc(N=NC2=C(O)CCCC2=O)cc1	34*	0	-0.16	10	7
CSc1nnc(C)c(/C=C/NOCc2cccc(F)c2)n1	.	0	.	.	.
COc1cc(NC(=S)NCCC(c2ccccc2)c2ccccc2)c(OC)cc1Cl	38*	4	-1.2	0	-2
Cc1ccc2sc(N(CCCN(C)C)C(=O)CN3C(=O)c4ccccc4C3=O)nc2c1C	.	2	.	.	.
CCOC(=O)c1sc(NC(=O)CSc2nc(-c3ccco3)cc(C(F)(F)F)n2)c(C(=O)OC)c1C	3	3	-1.1	2	-61
Nc1c(Cl)ncnc1N/N=C/c1ccccn1	7	0	-0.07	-13	96*
COc1ccc(/C=C/C(=O)C2C(=O)C=C(C)OC2=O)cc1O (centres undefined)	33	2	0.01	44*	-3
COc1cccc(OCC(O)CN(CCO)Cc2ccccc2)c1 (centres undefined)	32*	1	0.29	-2	-13
Cc1ccc(C)c(C(=O)CCC(=O)NCc2ccc(Cl)cc2)c1	.	0	.	.	.
Cc1nc2ccccn2c1C(=O)NN=C1C2CC3CC(C2)CC1C3	38*	1	0.63	38*	-26
CCOC(=O)C1CCN(c2ncnc3c2nnn3Cc2ccccc2Cl)CC1	.	8.4*	.	.	.
COc1cccc(C(=O)OCC(=O)NCCc2ccccc2)c1OC	.	2	.	.	.
COc1cccc(-n2c(Cc3cc(=O)[nH]c(=O)[nH]3)nnc2SCc2cccc(C(F)(F)F)c2)c1	.	1	.	.	.
O=Cc1cc([N+](=O)[O-])ccc1N1CCOCC1	33*	0	0.46	6	-2
COc1cccc(-n2c(=O)[nH]cc(C(=O)Nc3ccc4c(c3)OCCO4)c2=O)c1	7	8.8*	1	-1	-64
COC(=O)c1ccc(-c2ccco2)n1Cc1nc(-c2ccc(OC)c(OC)c2)oc1C	16	8.4*	-0.94	-2	-78
CCn1c(/C=C/c2c[nH]c3ccccc23)nc2ccccc2c1=O	.	6	.	.	.
O=C1CC2c3ccccc3C1C1C(=O)N(CCc3ccccc3)C(=O)C21 (centres undefined)	.	0	.	.	.
N#Cc1cnn(-c2nc(SCc3ccccc3)nc3sc4c(c23)CCCC4)c1N	7	3	-0.37	-4	-73
CC(CN1CCOCC1)OC(=O)c1ccccc1Br (centres undefined)	56*	0	0.06	-3	-24
O=c1oc2ccccc2c(N2CCCC2)c1CN1CCCC1	4	0	0.33	-9	86*
SMILES	Measles CPE	RAM network inh	SDO1 yeast rescue	Yeast lifespan up	BB579 growth dn
S=C(c1cn(Cc2ccc(Br)cc2)c2ccccc12)N1CCOCC1	26	2	-1.3	1	-19
O=C(N/N=C\CCc1ccccc1)c1ccco1	57*	1	0.84	8	7
CC(=O)c1ccc(N=C2SCCCN2C(=O)C2CCCC2)cc1	.	0	.	.	.
O=C(Nc1ccccc1SCC1CSc2nc3ccccc3c(=O)n21)c1ccccc1 (centres undefined)	4	1	0.87	-8	-71
CC(=O)c1nc(N2C(=O)CC(Cc3cc(C)cc(C)c3)C2=O)sc1C (centres undefined)	26	-1	0.7	2	-18
COc1ccc(N(C(=O)C(C)C)S(=O)(=O)c2ccc(Cl)cc2)cc1	21	5	-0.48	51*	-50
O=c1c2cccnc2[nH]c(=S)n1CCCN1CCN(c2ccc(F)cc2)CC1	16	1	1.2	-18	-30
O=C(COC(=O)c1cc(S(=O)(=O)N2CCOCC2)ccc1O)NCCc1ccccc1	39*	1	1	-12	-49
COc1ccc(C(CC(=O)c2ccccc2)S(=O)(=O)c2ccc(C)cc2)cc1 (centres undefined)	4	9.8*	-0.04	-15	-20
CC1(C)CC(=O)c2sc(NC(=O)c3ccc4ncsc4c3)nc2C1	3	2	-0.51	-14	-18
Cc1ccc(-c2nnn(CC(=O)Nc3ccccc3-c3ccccc3)n2)c(-n2cnnn2)c1	42*	4	0.16	-3	-12
O=C(O)CC/C(=C\c1ccc(Cl)c([N+](=O)[O-])c1)c1nc2ccccc2s1	8	11*	-0.02	9	-23
O=C(ONc1ccc(N=NC(=O)c2ccccc2O)cc1)c1ccccc1	2	2	-0.1	4	-16
Cc1cc(C(=O)COC(=O)c2ccc3c(c2)OCO3)c(C)n1Cc1cccs1	11	7	-1.3	0	-43
CCOC(=O)CSc1nnc(CSc2nc3sc4c(c3c(=O)[nH]2)CCC4)n1C	7	8.7*	0.64	-8	-60
CN(CC(=O)Nc1ccc(S(=O)(=O)N2CCCC2)cc1)CC(=O)Nc1cccc(F)c1	.	0	.	.	.
COc1ccc(NC(=O)c2c(C(F)(F)F)nn(C)c2SCc2ccccc2)cc1	5	4	-1.2	15	-16
Cc1cccc(-n2c(C)cc(/C=C3\C(=N)N4N=C(CC(C)C)SC4=NC3=O)c2C)c1	4	8	0.22	4	-35
Cc1cc(C)cc(N(C(=O)CCC(=O)Nc2ccccn2)C(C(=O)NC(C)C)c2ccc(O)cc2)c1 (centres undefined)	.	4	.	.	.
Cc1cc(C2C(C#N)=C(N)Oc3n[nH]c(C)c32)c(C)s1 (centres undefined)	6	-1	0.32	71*	-2
CCCOC(=O)c1c(NC(=O)CSc2nc(-c3ccco3)cc(C(F)(F)F)n2)sc(C(=O)OC)c1C	11	8.8*	-0.62	6	-70
CCOC(=O)COc1ccc(C2CC(C)=NN2c2ccccc2)cc1 (centres undefined)	.	-1	.	.	.
COc1ccc(/C=C/C(=O)c2oc3ccc(F)cc3c2C)cc1	19	11*	-0.34	5	-41
COc1ccc(C(=O)Nc2nc(-c3cccs3)cs2)cc1	7	7	-1.7	-7	-15
Cc1ccc(C(=O)NC(C)c2ccccc2)o1 (centres undefined)	34*	0	-0.31	.	-32
O=C(CCl)Nc1cccc(-c2cnc3ccccc3n2)c1	2	-1	-1.9	-17	-33
CCCCCn1c(Sc2ncccn2)nc2c1c(=O)[nH]c(=O)n2C	38*	-1	-0.11	-13	-16
